Values joined by “and” are separate entries in the source; they are usually repeats but may differ in a detail not shown here. Equal entries are not always repeated.
System: U2OS
Experiment: Multiplex assay against U2OS
Type: toxicity, cell-based
Settings: human
Outline: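 Compound was added to live cells that had been stained at seeding with Hoechst33342, BioTracker Green Microtubule Cytoskeleton Dye, MitoTracker Red and Annexin V Alexa Fluor 680, and imaging followed on a CQ1 microscope at 37°C and 5% CO2. CellPathfinder machine-learning gating divided cells into Hoechst high-intensity objects or normal cells, normal cells into healthy, pyknosed or fragmented nuclei, and pyknosed cells into mitotic or apoptotic. Tubulin, mitochondrial-mass and membrane-permeability phenotypes are per cents of healthy-nucleus cells.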

[1] = 12 h, 10 µM, compound concentration 10 uM, replicate 1
[2] = 12 h, 10 µM, compound concentration 10 uM, replicate 2
[3] = 24 h, 10 µM, compound concentration 10 uM, replicate 1
[4] = 24 h, 10 µM, compound concentration 10 uM, replicate 2
[5] = 48 h, 10 µM, compound concentration 10 uM, replicate 1
[6] = 48 h, 10 µM, compound concentration 10 uM, replicate 2
[7] = 12 h, 1 µM, compound concentration 1 uM, replicate 1
[8] = 12 h, 1 µM, compound concentration 1 uM, replicate 2
[9] = 24 h, 1 µM, compound concentration 1 uM, replicate 1
[10] = 24 h, 1 µM, compound concentration 1 uM, replicate 2
[11] = 48 h, 1 µM, compound concentration 1 uM, replicate 1
[12] = 48 h, 1 µM, compound concentration 1 uM, replicate 2

CNCc1ccccc1-c1csc([C@H](C)Nc2nc(C)nc3cc(OC)c(OC)cc23)c1 [BAY-294]
Population Apoptotic (%) [1]: 76% and 59% | Population Hoechst High Intensity Objects (%) [1]: 7% and 6% and 3% | Population Membrane Permeable-Phenotype (%) [1]: 100% and 75% and 50% | Population Mitochondria Different-Phenotype (%) [1]: 100% and 90% and 41% | Population Mitotic Cells (%) [1]: 23% and 40% | Population Normal (%) [1]: 92% and 93% and 96% | Population Tubulin-Different-Phenotype (%) [1]: 100% and 97% | Population Apoptotic (%) [2]: 54% and 57% and 68% | Population Healthy Nuclei (%) [2]: 38% and 23% and 66% | Population Membrane Permeable-Phenotype (%) [2]: 88% and 86% and 54% | Population Mitochondria Different-Phenotype (%) [2]: 96% and 93% and 66% | Population Mitotic Cells (%) [2]: 45% and 42% and 31% | Population Normal (%) [2]: 88% and 44% | Population Apoptotic (%) [3]: 90% and 93% and 54% | Population Membrane Permeable-Phenotype (%) [3]: 100% and 54% | Population Mitochondria Different-Phenotype (%) [3]: 100% and 75% | Population Normal (%) [3]: 94% and 86% and 96% | Population Pyknosed Nuclei (%) [3]: 57% and 70% | Population Tubulin-Different-Phenotype (%) [3]: 100% | Population Apoptotic (%) [4]: 92% and 52% and 78% | Population Fragmented Nuclei (%) [4]: 30% and 52% | Population Membrane Permeable-Phenotype (%) [4]: 66% and 85% | Population Mitochondria Different-Phenotype (%) [4]: 76% and 92% | Population Normal (%) [4]: 82% and 92% and 45% | Population Pyknosed Nuclei (%) [4]: 55% and 31% and 27% | Population Tubulin-Different-Phenotype (%) [4]: 98% and 85% | Population Apoptotic (%) [5]: 98% | Population Fragmented Nuclei (%) [5]: 36% | Population Healthy Nuclei (%) [5]: 1% | Population Hoechst High Intensity Objects (%) [5]: 13% | Population Membrane Permeable-Phenotype (%) [5]: 100% | Population Mitochondria Different-Phenotype (%) [5]: 100% | Population Mitotic Cells (%) [5]: 1% | Population Normal (%) [5]: 86% | Population Pyknosed Nuclei (%) [5]: 62% | Population Tubulin-Different-Phenotype (%) [5]: 100% | Population Apoptotic (%) [6]: 70% | Population Fragmented Nuclei (%) [6]: 44% | Population Healthy Nuclei (%) [6]: 18% | Population Hoechst High Intensity Objects (%) [6]: 61% | Population Mitotic Cells (%) [6]: 30% | Population Normal (%) [6]: 38% | Population Pyknosed Nuclei (%) [6]: 37%

CN(C)C(=O)/C(C#N)=C/c1ccc(-c2nc3cnc4[nH]ccc4c3n2C2CCCCC2)o1
Population Apoptotic (%) [7]: 60% | Population Fragmented Nuclei (%) [7]: 17% | Population Healthy Nuclei (%) [7]: 69% | Population Hoechst High Intensity Objects (%) [7]: 8% | Population Membrane Permeable-Phenotype (%) [7]: 5% | Population Mitochondria Different-Phenotype (%) [7]: 14% | Population Mitotic Cells (%) [7]: 40% | Population Normal (%) [7]: 91% | Population Pyknosed Nuclei (%) [7]: 13% | Population Tubulin-Different-Phenotype (%) [7]: 8% | Total Cell Count [7]: 122 | Population Apoptotic (%) [8]: 57% | Population Fragmented Nuclei (%) [8]: 4% | Population Healthy Nuclei (%) [8]: 87% | Population Hoechst High Intensity Objects (%) [8]: 2% | Population Membrane Permeable-Phenotype (%) [8]: 2% | Population Mitochondria Different-Phenotype (%) [8]: 6% | Population Mitotic Cells (%) [8]: 42% | Population Normal (%) [8]: 97% | Population Pyknosed Nuclei (%) [8]: 7% | Population Tubulin-Different-Phenotype (%) [8]: 24% | Total Cell Count [8]: 75 | Population Apoptotic (%) [1]: 19% | Population Fragmented Nuclei (%) [1]: 17% | Population Healthy Nuclei (%) [1]: 56% | Population Hoechst High Intensity Objects (%) [1]: 49% | Population Membrane Permeable-Phenotype (%) [1]: 12% | Population Mitochondria Different-Phenotype (%) [1]: 55% | Population Mitotic Cells (%) [1]: 80% | Population Normal (%) [1]: 50% | Population Pyknosed Nuclei (%) [1]: 25% | Population Tubulin-Different-Phenotype (%) [1]: 75% | Total Cell Count [1]: 167 | Population Apoptotic (%) [2]: 18% | Population Fragmented Nuclei (%) [2]: 20% | Population Healthy Nuclei (%) [2]: 62% | Population Hoechst High Intensity Objects (%) [2]: 54% | Population Membrane Permeable-Phenotype (%) [2]: 13% | Population Mitochondria Different-Phenotype (%) [2]: 63% | Population Mitotic Cells (%) [2]: 81% | Population Normal (%) [2]: 45% | Population Pyknosed Nuclei (%) [2]: 17% | Population Tubulin-Different-Phenotype (%) [2]: 70% | Total Cell Count [2]: 91 | Population Apoptotic (%) [9]: 75% | Population Fragmented Nuclei (%) [9]: 12% | Population Healthy Nuclei (%) [9]: 79% | Population Hoechst High Intensity Objects (%) [9]: 5% | Population Membrane Permeable-Phenotype (%) [9]: 4% | Population Mitochondria Different-Phenotype (%) [9]: 8% | Population Mitotic Cells (%) [9]: 25% | Population Normal (%) [9]: 94% | Population Pyknosed Nuclei (%) [9]: 8% | Population Tubulin-Different-Phenotype (%) [9]: 6% | Total Cell Count [9]: 133 | Population Apoptotic (%) [10]: 54% | Population Fragmented Nuclei (%) [10]: 5% | Population Healthy Nuclei (%) [10]: 84% | Population Hoechst High Intensity Objects (%) [10]: 4% | Population Membrane Permeable-Phenotype (%) [10]: 2% | Population Mitochondria Different-Phenotype (%) [10]: 10% | Population Mitotic Cells (%) [10]: 45% | Population Normal (%) [10]: 95% | Population Pyknosed Nuclei (%) [10]: 9% | Population Tubulin-Different-Phenotype (%) [10]: 36% | Total Cell Count [10]: 81 | Population Apoptotic (%) [3]: 34% | Population Fragmented Nuclei (%) [3]: 17% | Population Healthy Nuclei (%) [3]: 56% | Population Hoechst High Intensity Objects (%) [3]: 44% | Population Membrane Permeable-Phenotype (%) [3]: 15% | Population Mitochondria Different-Phenotype (%) [3]: 45% | Population Mitotic Cells (%) [3]: 65% | Population Normal (%) [3]: 55% | Population Pyknosed Nuclei (%) [3]: 25% | Population Tubulin-Different-Phenotype (%) [3]: 55% | Total Cell Count [3]: 196 | Population Apoptotic (%) [4]: 44% | Population Fragmented Nuclei (%) [4]: 28% | Population Healthy Nuclei (%) [4]: 53% | Population Hoechst High Intensity Objects (%) [4]: 54% | Population Membrane Permeable-Phenotype (%) [4]: 12% | Population Mitochondria Different-Phenotype (%) [4]: 49% | Population Mitotic Cells (%) [4]: 55% | Population Normal (%) [4]: 45% | Population Pyknosed Nuclei (%) [4]: 17% | Population Tubulin-Different-Phenotype (%) [4]: 45% | Total Cell Count [4]: 125 | Population Apoptotic (%) [11]: 55% | Population Fragmented Nuclei (%) [11]: 8% | Population Healthy Nuclei (%) [11]: 85% | Population Hoechst High Intensity Objects (%) [11]: 0% | Population Membrane Permeable-Phenotype (%) [11]: 3% | Population Mitochondria Different-Phenotype (%) [11]: 7% | Population Mitotic Cells (%) [11]: 44% | Population Normal (%) [11]: 99% | Population Pyknosed Nuclei (%) [11]: 6% | Population Tubulin-Different-Phenotype (%) [11]: 10% | Total Cell Count [11]: 179 | Population Apoptotic (%) [12]: 30% | Population Fragmented Nuclei (%) [12]: 4% | Population Healthy Nuclei (%) [12]: 90% | Population Hoechst High Intensity Objects (%) [12]: 1% | Population Membrane Permeable-Phenotype (%) [12]: 1% | Population Mitochondria Different-Phenotype (%) [12]: 15% | Population Mitotic Cells (%) [12]: 70% | Population Normal (%) [12]: 98% | Population Pyknosed Nuclei (%) [12]: 5% | Population Tubulin-Different-Phenotype (%) [12]: 43% | Total Cell Count [12]: 104 | Population Apoptotic (%) [5]: 39% | Population Fragmented Nuclei (%) [5]: 26% | Population Healthy Nuclei (%) [5]: 47% | Population Hoechst High Intensity Objects (%) [5]: 44% | Population Membrane Permeable-Phenotype (%) [5]: 23% | Population Mitochondria Different-Phenotype (%) [5]: 18% | Population Mitotic Cells (%) [5]: 60% | Population Normal (%) [5]: 55% | Population Pyknosed Nuclei (%) [5]: 25% | Population Tubulin-Different-Phenotype (%) [5]: 36% | Total Cell Count [5]: 279 | Population Apoptotic (%) [6]: 63% | Population Fragmented Nuclei (%) [6]: 34% | Population Healthy Nuclei (%) [6]: 49% | Population Hoechst High Intensity Objects (%) [6]: 48% | Population Membrane Permeable-Phenotype (%) [6]: 27% | Population Mitochondria Different-Phenotype (%) [6]: 27% | Population Mitotic Cells (%) [6]: 36% | Population Normal (%) [6]: 51% | Population Pyknosed Nuclei (%) [6]: 16% | Population Tubulin-Different-Phenotype (%) [6]: 31% | Total Cell Count [6]: 172

Source: ChEMBL document CHEMBL4689842, “EUbOPEN Chemogenomics Library wave 1” (2021)
